≈ marks a conversion by molar mass, not a printed value. Where “and” joins values, the source holds several entries; their conditions need not be identical. Equal values may be shown once. Calls of active or inactive are those of the source. The calls are words filed in the database; no cut-off is given here.
Experiments:
[1] = Chemical stability in 0.1 M NH4HCO3 solution at pH 9.1 assessed as parent compound remaining at 1 to 10 uM measured after 24 hrs by HPLC-EM/MS analysis; format: physicochemical; details: dose 1-10 µM, read-out: Stability
Summary of the method: (§1)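 Compounds at 1–10 μM incubated 24 h at 37 °C in three media: pH 1.2 (0.1 M HCl), pH 7.4 (PBS) and pH 9.1 (0.1 M NH4HCO3). Remaining parent compound quantified afterward.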

[2] = target: T1, Enoyl-[acyl-carrier-protein] reductase [NADH] (Mycobacterium tuberculosis, UniProt P9WGR1); assay: Noncompetitive inhibition of Mycobacterium tuberculosis InhA using DD-CoA as substrate assessed as inhibition constant for enzyme-substrate-inhibitor ternary complex in presence of varying concentrations of NADH by double reciprocal plot analysis
T1 sequence (P9WGR1 whole entry): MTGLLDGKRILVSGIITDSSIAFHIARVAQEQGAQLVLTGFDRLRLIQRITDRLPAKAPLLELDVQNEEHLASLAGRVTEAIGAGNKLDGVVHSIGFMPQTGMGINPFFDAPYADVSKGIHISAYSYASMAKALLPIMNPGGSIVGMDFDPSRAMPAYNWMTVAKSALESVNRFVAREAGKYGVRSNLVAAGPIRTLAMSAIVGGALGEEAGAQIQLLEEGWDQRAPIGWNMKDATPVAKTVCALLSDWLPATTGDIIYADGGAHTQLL

[3] = Chemical stability in 0.1 M HCl solution at pH 1.2 assessed as parent compound remaining at 1 to 10 uM measured after 24 hrs by HPLC-EM/MS analysis; format: physicochemical; details: dose 1-10 µM, read-out: Stability; summary of the method: as §1
[4] = Metabolic stability in rat liver microsomes assessed as intrinsic clearance at 2 uM measured upto 30 mins by HPLC/MS/MS analysis; format: ADME, Microsome; details: read-out: CLH
Summary of the method: (§2)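 Compounds at 2 μM incubated at 37 °C with 1 mg/mL rat liver microsomes containing NADPH. Parent compound consumption followed over time.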

[5] = target: T2, Enoyl-[acyl-carrier-protein] reductase [NADH] (Mycobacterium tuberculosis) (UniProt P9WGR1); assay: Binding affinity to Mycobacterium tuberculosis InhA assessed as change in entropy at 250 uM in presence of NADH by fluorescence spectroscopy
T2 sequence (whole entry): T1 sequence (P9WGR1 whole entry)

Escherichia coli = assay: Antibacterial activity against Escherichia coli ATCC 25922 assessed as inhibition of bacterial growth at 20 uM by broth microdilution method; format: functional, organism-based
Summary of the method: (§3)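 Broth microdilution in triplicate against a small bacterial panel, with compounds tested at 20 μM for growth inhibition.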

[6] = Selectivity index, ratio of CC50 for African green monkey Vero cells by MTT assay to MIC for pan-sensitive Mycobacterium tuberculosis H37Rv ATCC 27294; format: toxicity, cell-based; details: read-out: Selectivity Index
[7] = target: T1, Enoyl-[acyl-carrier-protein] reductase [NADH]; assay: Binding affinity to Mycobacterium tuberculosis InhA assessed as dissociation constant at 250 uM at 25 degreeC in presence of NADH by fluorescence spectroscopy
Summary of the method: (§4)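 Titration of pre-formed MtInhA:NADH complex (2 mL of 3 μM enzyme with 20 μM NADH), adding microliter aliquots of 250 μM ligand stock with dilution kept ≤1%. Intrinsic fluorescence read at 295 nm excitation, 310–500 nm emission. Temperatures 15, 20, 25 and 30 °C. KD is fitted to a hyperbolic isotherm. ΔH°, ΔS° and ΔG° come from van't Hoff analysis of KD across temperatures.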

[8] = Selectivity index, ratio of CC50 for human HepG2 cells by MTT assay to MIC for pan-sensitive Mycobacterium tuberculosis H37Rv ATCC 27294; format: toxicity; details: read-out: Selectivity Index
[9] = target: T1, Enoyl-[acyl-carrier-protein] reductase [NADH]; assay: Inhibition of Mycobacterium tuberculosis InhA-catalysed chemical reaction in presence of NADH measured for 1 min by UV/Visible spectrophotometry
Summary of the method: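 Recombinant MtInhA reaction at 25 °C in 100 mM Pipes pH 7.0, started by adding 2.2 μM enzyme and followed for 1 min. Substrate is DD-CoA, made from 2-trans-dodecenoic acid and CoA.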

[10] = system: Mycobacterium tuberculosis; assay: Antibacterial activity against pan-sensitive Mycobacterium tuberculosis H37Rv ATCC 27294 measured after 7 days by resazurin dye based assay; format: functional; details: H37Rv ATCC 27294, 168 h, time 7 day
Summary of the method: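 Resazurin reduction microplate assay (REMA) in Middlebrook 7H9 broth with 10% ADC and 5% DMSO. Compounds come from 2 mg/mL DMSO stocks and are 2-fold serially diluted, top concentration 0.08–40 μg/mL depending on solubility. MIC is the lowest concentration preventing the blue-to-pink colour change. Three independent experiments; the reported value is the modal or the highest value.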

[11] = Cytotoxicity against human HepG2 cells assessed as reduction in cell viability incubated for 72 hrs by neutral red uptake assay; format: toxicity, cell-based
Summary of the method: (§5)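 Cells grown in DMEM with 10% FBS. HepG2 seeded at 4 × 10³ and Vero at 2 × 10³ cells/well, 24 h before dosing. Compounds at 1, 5 and 20 μM in 1% DMSO for 72 h at 37 °C, 5% CO2. MTT readout: 5 mg/mL reagent for 4 h, absorbance at 595 nm. Neutral red readout: 25 μg/mL dye for 3 h, then acid-ethanol desorb. Viability is expressed relative to 1% DMSO controls.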

[12] = Solubility of compound in 0.1 M HCl solution at pH 1.2 at 1 mg incubated for 4 hrs under shaking conditions by liquid chromotography; format: physicochemical
Summary of the method: (§6)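 1 mg of compound was added to 1 mL of PBS pH 7.4 or 0.1 M HCl, in triplicate. Suspensions were vortexed 1 min, shaken 4 h at 25 °C, then centrifuged 13000 rpm for 15 min at 25 °C. Supernatant was quantified by reverse-phase UHPLC (UV 260–280 nm) against a single-point calibration of compound in DMSO.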

[13] = Chemical stability in PBS at pH 7.4 assessed as reduction in parent compound at 1 to 10 uM measured after 24 hrs by HPLC-EM/MS analysis; format: physicochemical; details: dose 1-10 µM, read-out: Drug degradation; summary of the method: as §1
[14] = target: T2, Enoyl-[acyl-carrier-protein] reductase [NADH] (Mycobacterium tuberculosis); assay: Time dependent inhibition of Mycobacterium tuberculosis InhA
[15] = Metabolic stability in rat liver microsomes assessed as half life at 2 uM measured upto 30 mins by HPLC/MS/MS analysis; format: ADME, Microsome; summary of the method: as §2
[16] = Solubility of compound in PBS at pH 7.4 at 1 mg incubated for 4 hrs under shaking conditions by liquid chromotography; format: physicochemical; summary of the method: as §6
[17] = target: T1, Enoyl-[acyl-carrier-protein] reductase [NADH]; assay: Noncompetitive inhibition of Mycobacterium tuberculosis InhA using DD-CoA as substrate assessed as inhibition constant for enzyme-inhibitor binary complex in presence of varying concentrations of NADH by double reciprocal plot analysis
[18] = Cytotoxicity against African green monkey Vero cells assessed as reduction in cell viability incubated for 72 hrs by MTT assay; format: toxicity, cell-based; details: chlorocebus sabaeus; summary of the method: as §5
[19] = Cytotoxicity against African green monkey Vero cells assessed as reduction in cell viability incubated for 72 hrs by neutral red uptake assay; format: toxicity, cell-based; details: chlorocebus sabaeus; summary of the method: as §5
[20] = Cytotoxicity against human HepG2 cells assessed as reduction in cell viability incubated for 72 hrs by MTT assay; format: toxicity, cell-based; summary of the method: as §5
Staphylococcus aureus = assay: Antibacterial activity against Staphylococcus aureus ATCC 25923 assessed as inhibition of bacterial growth at 20 uM by broth microdilution method; format: functional, organism-based; summary of the method: as §3
[21] = Selectivity index, ratio of CC50 for African green monkey Vero cells by neutral red uptake assay to MIC for pan-sensitive Mycobacterium tuberculosis H37Rv ATCC 27294; format: toxicity, cell-based; details: read-out: Selectivity Index
Klebsiella pneumoniae = assay: Antibacterial activity against multidrug-resistant Klebsiella pneumoniae clinical isolates assessed as inhibition of bacterial growth at 20 uM by broth microdilution method; format: functional, organism-based; summary of the method: as §3
[22] = target: T2, Enoyl-[acyl-carrier-protein] reductase [NADH] (Mycobacterium tuberculosis); assay: Binding affinity to Mycobacterium tuberculosis InhA assessed as change in enthalpy at 250 uM in presence of NADH by fluorescence spectroscopy
Acinetobacter baumannii = assay: Antibacterial activity against multidrug-resistant Acinetobacter baumannii clinical isolates assessed as inhibition of bacterial growth at 20 uM by broth microdilution method; format: functional, organism-based; summary of the method: as §3
[23] = Selectivity index, ratio of CC50 for human HepG2 cells by neutral red uptake assay to MIC for pan-sensitive Mycobacterium tuberculosis H37Rv ATCC 27294; format: toxicity; details: read-out: Selectivity Index
[24] = target: T1, Enoyl-[acyl-carrier-protein] reductase [NADH]; assay: Competitive inhibition of Mycobacterium tuberculosis InhA using varying concentrations of DD-CoA as substrate assessed as inhibition constant for enzyme-inhibitor binary complex in presence of NADH by Lineweaver-Burk plot analysis
Summary of the method: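 Steady-state kinetics with recombinant MtInhA in 100 mM Pipes pH 7.0 at 25 °C. NADH fixed at 60 μM, DD-CoA varied 15–135 μM, inhibitor at fixed-varied levels of 0.2–4 μM. Kis is fitted to the competitive inhibition equation.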

[25] = Chemical stability in PBS at pH 7.4 assessed as parent compound remaining at 1 to 10 uM measured after 24 hrs by HPLC-EM/MS analysis; format: physicochemical; details: dose 1-10 µM, read-out: Stability; summary of the method: as §1
[26] = target: T2, Enoyl-[acyl-carrier-protein] reductase [NADH] (Mycobacterium tuberculosis); assay: Binding affinity to Mycobacterium tuberculosis InhA assessed as gibbs free energy change at 250 uM in presence of NADH by fluorescence spectroscopy; summary of the method: as §4
[27] = Permeability of compound at 10 uM measured after 5 hrs by PAMPA assay; format: ADME; details: read-out: permeability
Summary of the method: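 PAMPA: compounds at 10 μM in 2% DMSO added to a pH 7.4 donor phase, 5 h at room temperature. Receptor-side concentration (pH 7.4) measured to derive permeation rate. Alprenolol is the analytical control.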

[28] = system: Mycobacterium tuberculosis; assay: Antibacterial activity against MDR Mycobacterium tuberculosis clinical isolate PE-003 measured after 7 days by resazurin dye based assay; format: functional; details: PE-003, 168 h, time 7 day
[29] = target: T2, Enoyl-[acyl-carrier-protein] reductase [NADH] (Mycobacterium tuberculosis); assay: Binding affinity to recombinant Mycobacterium tuberculosis InhA assessed as gibbs free energy change at 2 mM in presence of NADH by Spectrofluorophotometry
[30] = target: T2, Enoyl-[acyl-carrier-protein] reductase [NADH] (Mycobacterium tuberculosis); assay: Binding affinity to recombinant Mycobacterium tuberculosis InhA assessed as change in enthalpy at 2 mM in presence of NADH by Spectrofluorophotometry
[31] = target: T2, Enoyl-[acyl-carrier-protein] reductase [NADH] (Mycobacterium tuberculosis); assay: Binding affinity to recombinant Mycobacterium tuberculosis InhA assessed as change in entropy at 2 mM in presence of NADH by Spectrofluorophotometry

Compound: CSc1ccc2nc(C)cc(Nc3ccc(N4CCCCC4)cc3)c2c1
- remaining at 24 h, up to 10 µM [1]: 100%
- Ki [2]: 410 nM
- remaining at 24 h, up to 10 µM [3]: 100%
- CLint scaled at 2 µM [4]: 60 mL/min/kg
- deltaS [5]: -55.7 cal/mol/K
- Activity (Escherichia coli): inactive
- selectivity ratio [6]: 27.7
- Kd [7]: 870 nM
- selectivity ratio [8]: 14.7
- IC50 [9]: 1000 nM
- MIC [10]: 0.4 µM (≈ 0.145 µg/mL)
- CC50 at 72 h [11]: 12200 nM
- solubility thermodynamic at 4 h [12]: > 2700 µM
- degraded at 24 h, up to 10 µM [13]: > 30%
- TDI [14]: inactive
- half-life at 2 µM [15]: 5.9 min
- solubility thermodynamic at 4 h [16]: 38 µM (≈ 13.8 µg/mL)
- Ki [17]: 430 nM
- CC50 at 72 h [18]: 11100 nM
- CC50 at 72 h [19]: 8500 nM
- CC50 at 72 h [20]: 5900 nM
- Activity (Staphylococcus aureus): inactive
- selectivity ratio [21]: 21.2
- Activity (Klebsiella pneumoniae): inactive
- deltaH [22]: -25.8 kcal/mol
- Activity (Acinetobacter baumannii): inactive
- selectivity ratio [23]: 30.5
- Ki [24]: 620 nM
- remaining at 24 h, up to 10 µM [25]: 68%
- deltaG [26]: -8.3 kcal/mol
- Papp at 5 h, 10 µM [27]: 0.03 ×10⁻⁶ cm/s

Compound: CCOC(=O)c1ccc2nc(C)cc(Nc3ccc(N4CCCCC4)cc3)c2c1
- MIC [10]: 12.8 µM (≈ 4.99 µg/mL)
- MIC [28]: 2.5 µg/mL and 6.4 µM
- deltaG [29]: -7.1 kcal/mol
- deltaH [30]: -23.3 kcal/mol
- deltaS [31]: -54.5 cal/mol/K

— ChEMBL document CHEMBL5385869, “Novel 4-aminoquinolines: Synthesis, inhibition of the Mycobacterium tuberculosis enoyl-acyl carrier protein reductase, antitubercular activity, SAR, and preclinical evaluation” (Eur J Med Chem, 2023)
